These results are taken from PubChem BioAssay AID588582 (Sanford-Burnham Center for Chemical Genomics, 2011).

The target in the assay is CHO-XBP1 luciferase reporter, IRE1-XBP1 arm activation. The assay can be described thus: activators of UPR adaptive arm reporter – cell-based, luciferase luminescence, set 2, counter-screen for UPR apoptotic arm activator project, SAR follow-up (AID 588582). The method in brief: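 Material: CHO cell line stably carrying XBP1-linked luciferase reporter; times: cells plated 16–18 h before dosing, compound exposure 6 h at 37 °C; technique: Steady-Glo luminescence; benchmarks: high 10 µg/mL tunicamycin, low DMSO only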

Calls of active or inactive are those of the source.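 Rule for the calls: active = mean EC50 at or below 20 µM; inactive = the rest.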

As for `O=C(Nc1nc2c(F)c(F)ccc2s1)c1ccccn1`, the EC50 is > 80 µM (inactive). To `O=C(Nc1nc2ccc(Cl)cc2s1)c1ccccn1` belongs > 80 µM (inactive); to `O=C(Nc1nc2cc(F)cc(F)c2s1)c1ccccn1`, > 80 µM (inactive); to `O=C(Nc1nc2cc(F)ccc2s1)c1ccccn1`, > 80 µM (inactive). To `O=C(Nc1ccc(S(=O)(=O)N2CCC3(CCCCC3)CC2)cc1)c1ccc([N+](=O)[O-])o1` belongs > 80 µM (inactive); to `O=C(Nc1ccc(S(=O)(=O)N2CCC(F)CC2)cc1)c1ccc([N+](=O)[O-])o1`, > 80 µM (inactive).

Take `O=C(Nc1ccc(S(=O)(=O)C2CCOCC2)cc1)c1ccc([N+](=O)[O-])o1`: the EC50 was > 80 µM (inactive). To `O=C(Nc1nc2cccc(F)c2s1)c1ccccn1` belongs > 80 µM (inactive); to `O=C(Nc1ccc(S(=O)(=O)N2CCC(Cl)CC2)cc1)c1ccc([N+](=O)[O-])o1`, > 80 µM (inactive); to `CC1CN(S(=O)(=O)c2ccc(NC(=O)c3ccc([N+](=O)[O-])o3)cc2)CC(C)O1` (stereo not drawn), > 80 µM (inactive). The figure for `CC1(C)CCN(S(=O)(=O)c2ccc(NC(=O)c3cccc([N+](=O)[O-])c3)cc2)CC1` is > 80 µM (inactive); for `O=C(Nc1nc2c(F)ccc(F)c2s1)c1ccccn1` it is > 80 µM (inactive); for `CC1(C)CCN(S(=O)(=O)c2ccc(NC(=O)c3ccc(C(F)(F)F)o3)cc2)CC1` it is > 80 µM (inactive).

Turning to `Cn1c([N+](=O)[O-])cnc1C(=O)Nc1ccc(S(=O)(=O)N2CCC(C)(C)CC2)cc1`, the EC50 is > 80 µM (inactive).

Regarding `O=C(Nc1nc2ccc(C(F)(F)F)cc2s1)c1ccccn1`, the EC50 is > 80 µM (inactive).

For `O=C(Nc1nc2ccc(F)c(F)c2s1)c1ccccn1`, the EC50 was > 80 µM (inactive). Regarding `CC(C)(C)C1CCN(S(=O)(=O)c2ccc(NC(=O)c3ccc([N+](=O)[O-])o3)cc2)CC1`, the EC50 was > 80 µM (inactive).

With `O=C(Nc1nc2cc(F)c(F)cc2s1)c1ccccn1`, the EC50 was > 80 µM (inactive).
